Measured values as given in ChEMBL document CHEMBL3352502, “A dual inhibitor of matrix metalloproteinases and a disintegrin and metalloproteinases, [¹⁸F]FB-ML5, as a molecular probe for non-invasive MMP/ADAM-targeted imaging” (Bioorg Med Chem, 2015).

Legend:
[1] = target: 72 kDa type IV collagenase (Homo sapiens, UniProt P08253); assay: Inhibition of human recombinant MMP2 catalytic domain using Mca-Pro-Leu-Gly-Leu-Dpa-Ala-Arg-NH2 fluorogenic substrate
How it was run: (§1)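 Recombinant human catalytic domains (MMP-2; MMP-9 lacking fibronectin type II insert and MMP-12, both E. coli-expressed) at 10 ng per well with fluorogenic substrate. Buffer: 50 mM Tris pH 7.4, 0.2 M NaCl, 10 mM CaCl₂, ZnCl₂, 0.05% v/v Brij-35. Fluorescence rise (ex 320/em 440 nm) read for 15 min at 20 °C over inhibitor series up to 1000 nM (or 100 µM). IC50 by sigmoidal fit, triplicate.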

[2] = target: Matrix metalloproteinase-9 (Homo sapiens, UniProt P14780); assay: Inhibition of human recombinant MMP9 catalytic domain using Mca-Pro-Leu-Gly-Leu-Dpa-Ala-Arg-NH2 fluorogenic substrate; how it was run: as §1
[3] = target: Macrophage metalloelastase (Homo sapiens, UniProt P39900); assay: Inhibition of human recombinant MMP12 catalytic domain Mca-Pro-Leu-Gly-Leu-Dpa-Ala-Arg-NH2 fluorogenic substrate; how it was run: as §1
Plasma [4] = assay: Drug uptake in HT1080 cells xenografted mouse plasma after 90 mins in presence of non-radioactive ML5; assay type: ADME, cell-based, HT-1080; details: in vivo, 1.5 h
How it was run: (§2)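 Male BALB/c nu/nu mice, 7–8 weeks old, were given (2–2.5)×10⁶ HT1080 cells s.c. in the right shoulder in Matrigel/EMEM (1:1). They were used 14–21 days later at tumor volume 0.3–0.6 mL. [¹⁸F]FB-ML5 was given alone or co-injected with 2.5 mg/kg ML5. Tissues were weighed and gamma-counted. SUVmean = tissue MBq/g ÷ (injected MBq/body weight g). n = 6 per group, mean ± SD, unpaired t-test.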

[5] = Drug uptake in HT1080 cells xenografted mouse assessed as bone to plasma ratio after 90 mins; assay type: ADME, cell-based, HT-1080; details: bone and plasma
How it was run: (§3)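 Male BALB/c nude mice, 7–8 weeks, with (2–2.5)×10⁶ HT1080 cells in Matrigel/EMEM injected subcutaneously into the right shoulder. Tracer injected when tumors reached 0.3–0.6 mL (14–21 days), followed by a 90 min microPET scan. Ex vivo: organs and plasma gamma-counted at 90 min p.i. SUV_mean for each tissue divided by plasma SUV_mean. n = 6, mean SD.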

Bone [6] = assay: Drug uptake in HT1080 cells xenografted mouse bone after 90 mins; assay type: ADME, cell-based, Bone element, HT-1080; details: in vivo, 1.5 h; how it was run: as §2
Liver [7] = assay: Drug uptake in HT1080 cells xenografted mouse liver after 90 mins in presence of non-radioactive ML5; assay type: ADME, cell-based, HT-1080; details: in vivo, 1.5 h; how it was run: as §2
[8] = Drug uptake in HT1080 cells xenografted mouse assessed as liver to plasma ratio after 90 mins; assay type: ADME, cell-based, HT-1080; details: liver and plasma; how it was run: as §3
[9] = Drug uptake in HT1080 cells xenografted mouse assessed as large intestine to plasma ratio after 90 mins; assay type: ADME, cell-based, HT-1080; details: large intestine and plasma; how it was run: as §3
[10] = Octanol-water partition coefficient, log P of the compound; assay type: physicochemical
How it was run: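 About 5 kBq [¹⁸F]FB-ML5 in saline was mixed with 495 µL PBS pH 7.4 and 500 µL n-octanol. Vortexed 5 min, centrifuged 5 min at 3000 rpm, then 100 µL of each layer gamma-counted. logP = log₁₀(cpm octanol/cpm aqueous), triplicate.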

Tumour [11] = assay: Drug uptake in HT1080 cells xenografted mouse tumor after 90 mins in presence of non-radioactive ML5; assay type: ADME, Neoplasm, HT-1080; details: in vivo, 1.5 h; how it was run: as §2
Plasma [12] = assay: Drug uptake in HT1080 cells xenografted mouse plasma after 90 mins; assay type: ADME, cell-based, HT-1080; details: in vivo, 1.5 h; how it was run: as §2
Heart [13] = assay: Drug uptake in HT1080 cells xenografted mouse heart after 90 mins; assay type: ADME, cell-based, HT-1080; details: in vivo, 1.5 h; how it was run: as §2
Lung [14] = assay: Drug uptake in HT1080 cells xenografted mouse lung after 90 mins; assay type: ADME, cell-based, HT-1080; details: in vivo, 1.5 h; how it was run: as §2
Intestine [15] = assay: Drug uptake in HT1080 cells xenografted mouse small intestine after 90 mins; assay type: ADME, cell-based, HT-1080; details: in vivo, 1.5 h; how it was run: as §2
[16] = Drug uptake in HT1080 cells xenografted mouse assessed as tumor to plasma ratio after 90 mins; assay type: ADME, cell-based, HT-1080; details: tumor and plasma; how it was run: as §3
[17] = Drug uptake in HT1080 cells xenografted mouse assessed as tumor to plasma ratio after 90 mins in presence of non-radioactive ML5; assay type: ADME, cell-based, HT-1080; details: tumor and plasma
How it was run: (§4)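 Same HT1080 subcutaneous xenograft in male BALB/c nude mice. The tracer was co-injected with 2.5 mg/kg non-radioactive ML5 and scanned for 90 min. Organs and plasma were gamma-counted ex vivo at 90 min p.i. The tissue/plasma SUV_mean ratio was calculated. n = 6, mean SD, unpaired two-sided t-test against the group without ML5.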

[18] = Drug uptake in HT1080 cells xenografted mouse assessed as heart to plasma ratio after 90 mins; assay type: ADME, cell-based, HT-1080; details: heart and plasma; how it was run: as §3
Bone [19] = assay: Drug uptake in HT1080 cells xenografted mouse bone after 90 mins in presence of non-radioactive ML5; assay type: ADME, cell-based, Bone element, HT-1080; details: in vivo, 1.5 h; how it was run: as §2
[20] = Drug uptake in HT1080 cells xenografted mouse assessed as large intestine to plasma ratio after 90 mins in presence of non-radioactive ML5; assay type: ADME, cell-based, HT-1080; details: large intestine and plasma; how it was run: as §4
[21] = Drug uptake in HT1080 cells xenografted mouse assessed as liver to plasma ratio after 90 mins in presence of non-radioactive ML5; assay type: ADME, cell-based, HT-1080; details: liver and plasma; how it was run: as §4
[22] = Drug uptake in HT1080 cells xenografted mouse assessed as bone to plasma ratio after 90 mins in presence of non-radioactive ML5; assay type: ADME, cell-based, HT-1080; details: bone and plasma; how it was run: as §4
Lung [23] = assay: Drug uptake in HT1080 cells xenografted mouse lung after 90 mins in presence of non-radioactive ML5; assay type: ADME, cell-based, HT-1080; details: in vivo, 1.5 h; how it was run: as §2
Heart [24] = assay: Drug uptake in HT1080 cells xenografted mouse heart after 90 mins in presence of non-radioactive ML5; assay type: ADME, cell-based, HT-1080; details: in vivo, 1.5 h; how it was run: as §2
Intestine [25] = assay: Drug uptake in HT1080 cells xenografted mouse large intestine after 90 mins in presence of non-radioactive ML5; assay type: ADME, cell-based, HT-1080; details: in vivo, 1.5 h; how it was run: as §2
Tumour [26] = assay: Drug uptake in HT1080 cells xenografted mouse tumor after 90 mins; assay type: ADME, Neoplasm, HT-1080; details: in vivo, 1.5 h; how it was run: as §2
Plasma [27] = assay: Drug uptake in HT1080 cells xenografted mouse plasma assessed as parent compound after 90 mins; assay type: ADME, cell-based, HT-1080; details: in vivo, 1.5 h
How it was run: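 Parent fraction in plasma of control HT1080-bearing mice at 90 min p.i. Plasma (250 µL) was deproteinized with 750 µL ACN, centrifuged 3 min at 3000 rpm and filtered (0.22 µm). Analysed by semi-preparative reverse-phase HPLC with radioactivity detection; % intact tracer of total plasma radioactivity, n = 2.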

[28] = Drug uptake in HT1080 cells xenografted mouse assessed as heart to plasma ratio after 90 mins in presence of non-radioactive ML5; assay type: ADME, cell-based, HT-1080; details: heart and plasma; how it was run: as §4
Intestine [29] = assay: Drug uptake in HT1080 cells xenografted mouse large intestine after 90 mins; assay type: ADME, cell-based, HT-1080; details: in vivo, 1.5 h; how it was run: as §2
Liver [30] = assay: Drug uptake in HT1080 cells xenografted mouse liver after 90 mins; assay type: ADME, cell-based, HT-1080; details: in vivo, 1.5 h; how it was run: as §2

Chain of Matrix metalloproteinase-9 (P14780 whole entry, the tested form may be a part): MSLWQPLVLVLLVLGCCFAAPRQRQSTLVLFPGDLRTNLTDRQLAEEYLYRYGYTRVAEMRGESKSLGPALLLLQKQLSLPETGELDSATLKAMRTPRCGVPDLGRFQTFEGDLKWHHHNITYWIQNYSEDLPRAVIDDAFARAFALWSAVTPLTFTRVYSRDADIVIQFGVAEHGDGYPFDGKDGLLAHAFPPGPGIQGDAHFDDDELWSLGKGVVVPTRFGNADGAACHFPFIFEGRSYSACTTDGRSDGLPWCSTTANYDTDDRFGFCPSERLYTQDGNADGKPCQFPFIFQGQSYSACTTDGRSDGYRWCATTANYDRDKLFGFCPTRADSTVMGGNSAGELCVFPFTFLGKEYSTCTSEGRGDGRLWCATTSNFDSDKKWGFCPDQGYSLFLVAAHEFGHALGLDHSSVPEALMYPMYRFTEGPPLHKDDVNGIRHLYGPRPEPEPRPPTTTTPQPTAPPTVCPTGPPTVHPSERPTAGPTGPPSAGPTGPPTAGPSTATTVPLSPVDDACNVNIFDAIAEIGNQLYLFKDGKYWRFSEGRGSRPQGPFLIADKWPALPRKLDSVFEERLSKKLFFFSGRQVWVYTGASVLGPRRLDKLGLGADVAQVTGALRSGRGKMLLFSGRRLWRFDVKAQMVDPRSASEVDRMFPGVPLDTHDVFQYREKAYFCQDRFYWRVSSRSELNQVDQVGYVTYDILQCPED
Chain of 72 kDa type IV collagenase (P08253 whole entry, the tested form may be a part): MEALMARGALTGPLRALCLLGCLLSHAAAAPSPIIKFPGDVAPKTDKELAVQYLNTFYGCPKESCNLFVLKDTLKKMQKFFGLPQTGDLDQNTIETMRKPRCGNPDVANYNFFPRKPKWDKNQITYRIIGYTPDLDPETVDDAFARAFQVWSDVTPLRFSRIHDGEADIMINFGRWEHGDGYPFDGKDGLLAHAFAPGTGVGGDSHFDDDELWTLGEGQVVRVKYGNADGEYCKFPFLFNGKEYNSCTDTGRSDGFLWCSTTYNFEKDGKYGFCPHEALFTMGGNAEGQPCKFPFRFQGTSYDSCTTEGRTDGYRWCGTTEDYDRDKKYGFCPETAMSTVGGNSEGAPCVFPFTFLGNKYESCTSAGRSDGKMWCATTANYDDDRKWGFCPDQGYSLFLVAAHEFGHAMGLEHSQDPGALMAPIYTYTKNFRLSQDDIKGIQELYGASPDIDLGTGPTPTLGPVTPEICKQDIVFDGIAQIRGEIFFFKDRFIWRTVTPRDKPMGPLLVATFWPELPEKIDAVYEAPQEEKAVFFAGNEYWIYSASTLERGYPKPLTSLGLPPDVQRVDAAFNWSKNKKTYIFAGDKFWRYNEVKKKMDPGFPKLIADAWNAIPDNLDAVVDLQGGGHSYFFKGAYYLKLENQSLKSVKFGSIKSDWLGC
Chain of Macrophage metalloelastase (P39900 whole entry, the tested form may be a part): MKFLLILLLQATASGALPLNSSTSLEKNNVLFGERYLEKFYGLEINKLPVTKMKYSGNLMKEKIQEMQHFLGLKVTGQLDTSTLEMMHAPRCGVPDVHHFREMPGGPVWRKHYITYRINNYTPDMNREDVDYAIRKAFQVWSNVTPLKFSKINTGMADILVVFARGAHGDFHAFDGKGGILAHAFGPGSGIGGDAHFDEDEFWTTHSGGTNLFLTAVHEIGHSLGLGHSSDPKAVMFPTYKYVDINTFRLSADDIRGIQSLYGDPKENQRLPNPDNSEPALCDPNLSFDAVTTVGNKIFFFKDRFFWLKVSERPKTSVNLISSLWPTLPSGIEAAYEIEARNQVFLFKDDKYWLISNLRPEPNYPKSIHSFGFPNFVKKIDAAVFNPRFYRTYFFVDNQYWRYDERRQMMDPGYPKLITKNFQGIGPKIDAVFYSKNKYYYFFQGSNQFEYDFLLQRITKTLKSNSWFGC

CC(C)C[C@H](CC(=O)NO)C(=O)N[C@@H](Cc1ccccc1)C(=O)N[C@@H](CCCCN)C(N)=O
IC50 [1]: 7.4 nM | IC50 [2]: 19.5 nM | IC50 [3]: 2 nM

CC(C)C[C@H](CC(=O)NOC(=O)c1ccc(F)cc1)C(=O)N[C@@H](Cc1ccccc1)C(=O)N[C@@H](CCCCNC(=O)c1ccc(F)cc1)C(N)=O
IC50 [2]: 1490 nM

CC(C)C[C@H](CC(=O)NO)C(=O)N[C@@H](Cc1ccccc1)C(=O)N[C@@H](CCCCNC(=O)c1ccc(F)cc1)C(N)=O
IC50 [1]: 12.5 nM | IC50 [2]: 31.5 nM | IC50 [3]: 138 nM

CC(C)C[C@H](CC(=O)NO)C(=O)N[C@@H](Cc1ccccc1)C(=O)N[C@@H](CCCCNC(=O)c1ccc([18F])cc1)C(N)=O
SUV (Plasma [4]): 0.185 | Kp at 1.5 h [5]: 0.179 | SUV (Bone [6]): 0.041 | SUV (Liver [7]): 2 | Kp at 1.5 h [8]: 19.2 | Kp at 1.5 h [9]: 7.83 | logP [10]: 1.11 | SUV (Tumour [11]): 0.041 | SUV (Plasma [12]): 0.238 | SUV (Heart [13]): 0.111 | SUV (Lung [14]): 0.254 | SUV (Intestine [15]): 5.207 | Kp at 1.5 h [16]: 0.597 | Kp at 1.5 h [17]: 0.231 | Kp at 1.5 h [18]: 0.482 | SUV (Bone [19]): 0.017 | Kp at 1.5 h [20]: 14.8 | Kp at 1.5 h [21]: 10.9 | Kp at 1.5 h [22]: 0.09 | SUV (Lung [23]): 0.106 | SUV (Heart [24]): 0.043 | SUV (Intestine [25]): 2.75 | SUV (Tumour [26]): 0.145 | Drug uptake (Plasma [27]): 23.2% | Kp at 1.5 h [28]: 0.235 | SUV (Intestine [29]): 1.8 | SUV (Liver [30]): 4.58
